From paper PMC5474437 (EBioMedicine, 2017)

Legend:
liver of Ldlr−/− mice = assay: Liver perfusion, Dil-LDL uptake, Ldlr−/− mice; assay type: in vivo, mouse; conditions: Dil-LDL 50 μg/ml with HNP1 10 μg/ml, 20 min, 2 ml/min, n = 3 per group
In short: (§1)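 Anaesthetised mice underwent laparotomy with double-ligated vena cava. Portal vein cannulated; liver perfused 20 min at 2 ml/min with DiI-labelled human LDL (50 μg/ml) preincubated with 10 μg/ml peptide in PBS, or PBS alone. Liver minced, filtered (100 μm), spun 500 g 5 min, then 36% Percoll-HBSS 800 g 20 min. Top-phase hepatocytes analysed by flow cytometry as fold over background fluorescence; n = 3 per group, Mann-Whitney test.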

[1] = tested on: plasma lipoprotein fractions (VLDL, LDL, HDL); assay: Dot blot of lipoprotein fractions of HNP1-treated mice; assay type: binding, mouse; conditions: HNP1 10 μg i.v., plasma after 24 h
In short: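 Apoe−/− mice on high-fat diet received 10 μg i.v.; plasma collected after 24 h, pooled (10 animals per group, 0.25 ml) and fractionated by FPLC gel filtration on two Superose 6 columns in series. Fractions spotted on nitrocellulose, blocked in 1% milk/PBS (0.5–1.0 h, RT), probed overnight at 4 °C with anti-HNP1, ApoA, ApoB or ApoC3 (1:5000), HRP secondary 1:5000 (1 h, RT), ECL chemiluminescence.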

Apoe−/− mice = assay: Plasma lipids after repeated HNP1 treatment; assay type: in vivo, mouse; conditions: 10 μg every other day i.v., 4 weeks, n = 8–11 per group
In short: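 Female Apoe−/− mice on high-fat diet (21% fat, 0.15% cholesterol) for 8 weeks received peptide (10 μg i.v., every other day) or PBS i.v. over the last 4 weeks. Plasma triglycerides were measured enzymatically with a kit. Blood leukocytes were counted by flow cytometry after red cell lysis, using CD115/CD11b/CD45/Gr1 staining and counting beads. n = 8–11 per group; one-way ANOVA with Bonferroni test.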

Lp(a) = conditions: ref Bdeir et al., 1999; cited from earlier work
[2] = Plasma HNP1 levels in HNP1-transgenic mice, dot blot; assay type: in vivo, mouse; conditions: Apoe−/− HNP1tg/tg mice, high-fat diet 4 weeks, dot blot against recombinant HNP1
In short: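 Plasma from female HNP1-transgenic Apoe−/− mice after 4 weeks high-fat diet was spotted onto nitrocellulose and blocked in 1% non-fat milk/PBS (0.5–1.0 h, RT). Blots were probed overnight at 4 °C with anti-HNP1 (1:5000), washed in PBS/0.05% Tween 20, then given HRP secondary (1:5000, 1 h, RT) and 3 × 15 min washes. ECL chemiluminescence was the read-out.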

[3] = tested on: Apoe−/− HNP1tg/tg mice on high-fat diet; assay: Atherosclerotic lesions in aortic root, HNP1-transgenic Apoe−/− mice; assay type: in vivo, mouse; conditions: transgenic HNP1 expression, high-fat diet 4 weeks, Ly6G staining, n=10
In short: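 Female Apoe−/− HNP1tg/tg mice (C57Bl/6 background, backcrossed ≥10 generations) fed high-fat diet (21% fat, 0.15% cholesterol) for 4 weeks. Frozen aortic root sections stained with anti-Ly6G (1A8, 1:100), then secondary antibody 30 min at room temperature, with DAPI nuclear counterstain. Images analysed by fluorescence microscopy.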

Apoe−/− HNP1tg/tg mice [4] = assay: Plasma lipids and FPLC lipoprotein fractions, HNP1-transgenic mice; assay type: in vivo, mouse; conditions: transgenic HNP1 expression
In short: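 Female Apoe−/− HNP1tg/tg mice and Apoe−/− littermates were fed high-fat diet (21% fat, 0.15% cholesterol) for 4 weeks. Plasma was stored at −80 °C and triglycerides were measured enzymatically with a kit. For lipoprotein profiles, plasma from 10 animals per group was pooled (0.25 ml) and FPLC gel-filtered on two Superose 6 columns in series.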

[5] = tested on: plasma cholesterol / lipoproteins of hypercholesterolemic mice; assay: Precipitation of lipid-bound HNP1 from plasma with anti-HNP1 magnetic beads; assay type: binding, mouse; conditions: dot blot of precipitate
In short: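 Anti-HNP monoclonal antibody (100 μg) coupled overnight at room temperature to 3.3 × 108 magnetic beads in 1 M ammonium sulfate. Washed beads, at 2 × 109 beads/ml, added to 50 μl plasma from hypercholesterolemic mice incubated with the peptide, then rotated overnight at room temperature. Beads removed; precipitated samples spotted on nitrocellulose and probed by chemiluminescent dot blot with apolipoprotein antibodies.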

mice expressing HNP1 = conditions: ref Abu-Fanne et al., 2016, cited from earlier work
HepG2 cells = assay: Lipid; assay type: cell-based, human
In short: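 HepG2 cells were grown in DMEM with 10% heat-inactivated FCS at 37 °C, 5% CO2. Human LDL (50 μg/ml) was pre-incubated 30 min at 37 °C with peptide (1 μg/ml) or PBS vehicle. Cells were then exposed to LDL for 2 h. Oil Red O staining followed, and the eluted dye gave relative lipid content.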

[6] = tested on: hepatocytes of C57BL/6 wild-type mice; assay: Liver perfusion, Dil-LDL uptake in hepatocytes, wild-type mice; assay type: in vivo, mouse; conditions: Dil-LDL 50 μg/ml with HNP1 10 μg/ml, 20 min, 2 ml/min, normocholesterolemic WT mice, flow cytometry, n = 3 per group
In short: as §1

Apoe−/− HNP1tg/tg mice [7] = assay: Blood cell counts by flow cytometry, HNP1-transgenic mice; assay type: in vivo, mouse; conditions: transgenic HNP1 expression, vs Apoe−/−, high-fat diet 4 weeks, n = 10
In short: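 Female Apoe−/− HNP1tg/tg mice and Apoe−/− littermates (C57Bl/6 background, ≥10 backcross generations) fed high-fat diet (21% fat, 0.15% cholesterol) for 4 weeks. Blood red cells were lysed (150 mM NH4Cl, 10 mM KHCO3, 0.1 mM diNaEDTA, pH 7.4) and HBSS-washed. Cells were stained for CD115, CD11b, CD45 and Gr1 and analysed by flow cytometry; absolute counts came from counting beads.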

[8] = target: human neutrophil peptide 1 (human); assay: SPR

Kd [8] | Substance | LDL uptake in the liver (portal vein perfusion), Ldlr−/− (liver of Ldlr−/− mice) | Detection of HNP1 in lipoprotein fractions ([1]; FPLC fractions, dot blot) | Apolipoproteins in HNP1-positive fractions ([1]; antibodies to ApoA1, ApoB, ApoC3) | Plasma cholesterol levels after repeated treatment (Apoe−/− mice; vs baseline, PBS not different from baseline) | Plasma triglyceride levels and blood leukocyte counts after repeated treatment (Apoe−/− mice) | Interaction with Lp(a) (Lp(a)) | Plasma HNP1 levels [2] | Number of lesional neutrophils [3] | HDL-cholesterol (Apoe−/− HNP1tg/tg mice [4]; FPLC, pooled plasma of 10 animals per group) | Plasma triglyceride levels (Apoe−/− HNP1tg/tg mice [4]; high-fat diet 4 weeks, n=10) | Apolipoproteins in anti-HNP1 precipitate [5] | Total cholesterol and LDL plasma levels in mice expressing HNP1 (mice expressing HNP1; normocholesterolemic) | Lipid deposits in mice with transgenic HNP1 expression (mice expressing HNP1; prolonged periods of high fat diet feeding) | HNP1-assisted LDL clearance after LDLR silencing (HepG2 cells; Ldlr siRNA 100 nM, 24 h, HepG2) | LDL uptake by HepG2 (HepG2 cells; human LDL 50 μg/ml, HNP1 1 μg/ml, 2 h, Oil Red O elution) | LDL uptake in hepatocytes (portal vein perfusion) [6] | Blood counts of leukocyte subpopulations (Apoe−/− HNP1tg/tg mice [7])
– | human neutrophil peptide 1 [HNP1] | failed to stimulate LDL uptake in the liver | only detected in VLDL and LDL fractions but not in HDL fractions | ApoB and ApoC3 were detected but not ApoA1 | lowered plasma cholesterol levels below baseline levels | not affected by HNP1 treatment | shown to interact with Lp(a) | 0.5 to 1 µg/mL | The number of lesional neutrophils was not affected | HDL-cholesterol remained unaffected | triglyceride levels remained unaffected | precipitate stained positive for ApoB and ApoC3 | total cholesterol levels as well as LDL plasma levels were reduced in mice expressing HNP1 | facilitated the development of very small lipid deposits | silencing of LDLR abrogated HNP1-assisted LDL clearance | strongly enhanced LDL uptake | vast increase of LDL uptake in hepatocytes | comparable between the groups
2.45 nM | human ApoB (from UniProt P04114 28-4563) (natural protein) | – | – | – | – | – | – | – | – | – | – | – | – | – | – | – | – | –
0.0358 nM | human ApoC3 (from UniProt P02656 21-99) (natural protein) | – | – | – | – | – | – | – | – | – | – | – | – | – | – | – | – | –
